Reference: paper PMC3279955 (ACS chemical neuroscience, 2012)

Key:
[1] = test system: primary immature cortical neurons; assay: Oxidative stress; assay type: cell-based
In short: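 Primary cortical neurons were exposed to test compound (20 μM) with or without homocysteic acid (HCA, 5 mM), which depletes glutathione. Survival was read by MTT assay after 48 h and expressed as percent of the no-inhibitor control, mean ± SEM. Live/dead staining with calcein AM and ethidium homodimer was done in parallel.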

[2] = test system: human SMA patient fibroblasts; settings: commercially available GSK-3 inhibitors; cited from earlier work
Δ7 SMA KO mouse [3] = assay: Δ7 SMA KO neonatal mouse model: survival, body weight, tolerability; assay type: in vivo
PKCβ2 = PKCβ2 (Homo sapiens, UniProt P05771); assay: Kinase inhibition assay; assay type: biochemical
GSK-3 = GSK-3 inhibition in the presence of 10 µM ATP; assay type: biochemical; settings: read-out: GSK-3 IC50; tested in the presence of 10 µM ATP
Δ7 SMA KO mouse [4] = assay: Δ7 SMA KO mouse model: tube test; assay type: in vivo; settings: 75 mg/kg once a day; postnatal day 6, 8, 10 and 12
Δ7 SMA KO mouse [5] = assay: Δ7 SMA KO mouse model: negative geotaxis test; assay type: in vivo; settings: 75 mg/kg once a day
[6] = test system: human SMA patient fibroblasts; assay: SMN protein level in SMA patient fibroblasts by western blot; assay type: cell-based; settings: 72 h
In short: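 Fibroblasts from SMA patients were exposed to test compound (20, 25 or 30 μM) or DMSO vehicle for 72 h. SMN protein was assessed by Western blot and quantified from three separate experiments.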

Chain of PKCβ2 (P05771 1-673 isoform P05771-2): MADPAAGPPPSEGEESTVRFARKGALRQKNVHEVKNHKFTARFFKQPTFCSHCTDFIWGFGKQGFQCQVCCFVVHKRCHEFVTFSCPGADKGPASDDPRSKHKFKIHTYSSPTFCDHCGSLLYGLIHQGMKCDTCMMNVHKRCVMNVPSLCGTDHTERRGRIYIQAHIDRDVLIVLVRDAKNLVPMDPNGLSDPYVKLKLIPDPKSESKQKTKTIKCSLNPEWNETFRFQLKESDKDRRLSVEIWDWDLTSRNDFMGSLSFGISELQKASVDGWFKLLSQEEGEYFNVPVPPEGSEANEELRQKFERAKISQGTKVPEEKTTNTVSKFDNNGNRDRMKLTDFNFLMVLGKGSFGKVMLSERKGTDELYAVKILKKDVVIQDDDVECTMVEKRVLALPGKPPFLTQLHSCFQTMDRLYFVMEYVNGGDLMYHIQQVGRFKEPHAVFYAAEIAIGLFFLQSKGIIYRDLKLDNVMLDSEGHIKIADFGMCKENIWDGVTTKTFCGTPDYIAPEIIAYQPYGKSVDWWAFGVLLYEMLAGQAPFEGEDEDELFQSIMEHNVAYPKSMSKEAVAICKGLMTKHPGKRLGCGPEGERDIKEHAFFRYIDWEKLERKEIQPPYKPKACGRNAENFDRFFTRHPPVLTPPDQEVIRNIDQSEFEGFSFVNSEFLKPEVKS

COc1ccc(CNC(=O)Nc2ncc([N+](=O)[O-])s2)cc1 [AR-A014418, reference compound]
protection in the HCA oxidative stress model ([1]; HCA 5 mM, MTT assay): provided some protection | elevation of SMN levels in vitro [2]: shown to elevate SMN levels in vitro

Cn1cc(C2=C(c3coc4ccccc34)C(=O)NC2=O)c2cc(Br)ccc21 [BIP-135, 3-(5-bromo-1-methyl-1H-indol-3-yl)-4-(benzofuran-3-yl)pyrrole-2,5-dione]
tolerability / toxicity in SMA KO animals (Δ7 SMA KO mouse [3]; 75 mg/kg IP, 100% DMSO as vehicle): did not appear to be toxic and was well-tolerated | effect on SMA KO body weight versus vehicle (Δ7 SMA KO mouse [3]; 75 mg/kg once a day, p = 0.0435, after around P6): showed an improvement in body weight | IC50 (PKCβ2): 219 nM | IC50 (GSK-3): […] | tube test parameters (time hanging, number of pulls, hind-limb strength score, tube test score) (Δ7 SMA KO mouse [4]): no significant treatment effect | overall motor function (geotaxis and tube test) (Δ7 SMA KO mouse [5]): did not improve the overall motor function | percent of KO mice that completed the geotaxis test (Δ7 SMA KO mouse [5]; P12, p = 0.0315): more KO animals treated with BIP-135 completed the geotaxis test | latency to complete the negative geotaxis test (Δ7 SMA KO mouse [5]; p = 0.0683): no significant treatment effects | protection of HCA-treated cortical neurons (survival) ([1]; 20 µM, HCA 5 mM, MTT assay, HCA alone approximately 25 percent survival): about 80% | protection in the HCA oxidative stress model ([1]; HCA 5 mM, MTT assay): able to protect at a lower concentration | toxicity to neurons exposed to compound alone ([1]; absence of HCA): No significant toxicity | increase in SMN levels compared to vehicle treated cells ([6]; 25 µM, western blot): 7 fold | toxicity in SMA patient fibroblasts (bell-shaped dose-response) ([6]; higher concentrations): some toxicity at higher concentrations

O=C1Cc2c([nH]c3ccc([N+](=O)[O-])cc23)-c2ccccc2N1 [alsterpaullone]
elevation of SMN levels in vitro [2]: shown to elevate SMN levels in vitro

CHIR98014
elevation of SMN levels in vitro [2]: shown to elevate SMN levels in vitro
